Measured values from ChEMBL document CHEMBL1148917, “Dibenzyl bromophenols with diverse dimerization patterns from the brown alga Leathesia nana” (J Nat Prod, 2004).

Experiments:
Assay type in all cases: functional, cell-based
A549 = test: Cytotoxicity against human A549 cells after 96 hrs by MTT assay
In short: (§1)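 Cells grown in RPMI1640 with 10% FBS, penicillin and streptomycin at 37 °C under humidified 5% CO2; seeded at 1200 cells/well and dosed 24 h later. Five concentrations per compound in DMSO (0.1% final), three parallel wells each. After 96 h exposure, MTT conversion to formazan read at 570 nm; IC50 calculated from the readings.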

HCT-8 = test: Cytotoxicity against human HCT8 cells after 96 hrs by MTT assay; in short: as §1
Bel-7402 = test: Cytotoxicity against human Bel7402 cells after 96 hrs by MTT assay; in short: as §1
MCF7 = test: Cytotoxicity against human MCF7 cells after 96 hrs by MTT assay; in short: as §1
BGC-823 = test: Cytotoxicity against human BGC823 cells after 96 hrs by MTT assay; in short: as §1

Row | SMILES | IC50 (A549) [µM] | IC50 (HCT-8) [µM] | IC50 (Bel-7402) [uM/ml] | IC50 (MCF7) [µM] | IC50 (BGC-823) [µM]
1 | COCc1c(Br)c(Br)c(O)c(O)c1Cc1cc(O)c(O)c(Br)c1Br | 2.5 | > 16.8 | 0.0048 | 2.7 | 8.8
2 | COCc1cc(O)c(O)c(Br)c1Cc1cc(O)c(O)c(Br)c1Br | 5.4 | 5.9 | 0.0074 | 4.6 | 18
3 | Oc1cc(Cc2cc(O)c(O)c(Br)c2Br)c(Br)c(Br)c1O | 1.8 | 2.2 | > 0.0182 | 2.7 | 3.8
4 | Oc1cc(COCc2cc(O)c(O)c(Br)c2Br)c(Br)c(Br)c1O | > 19.5 | 20.7 | > 0.0019 | 21.4 | 8.6
5 | CCOCc1cc(O)c(O)c(Br)c1Cc1cc(O)c(O)c(Br)c1Br | > 19 | 2.8 | 0.0055 | 3.4 | 4.6
